Reference: ChEMBL document CHEMBL4190230, “Structurally Diverse Diterpenoids from Isodon scoparius and Their Bioactivity” (J Nat Prod, 2017)

Assays:
Assay type in all cases: functional, cell-based
HL-60 = assay: Antiproliferative activity against human HL60 cells after 48 hrs by MTS assay; conditions: HL-60, 48 h
How it was run: (§1)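 Cells grown in RPMI-1640 or DMEM with 10% FBS at 37 °C, 5% CO2. Seeded, 12 h at 37 °C, then 40 μM single-concentration screen, 48 h exposure, MTS read-out. Compounds reaching 50% growth inhibition retested at 0.064, 0.32, 1.6, 8 and 40 μM in triplicate; cisplatin and paclitaxel positive controls; IC50 by Reed and Muench method.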

SMMC-7721 = assay: Antiproliferative activity against human SMMC7721 cells after 48 hrs by MTS assay; conditions: SMMC-7721, 48 h; how it was run: as §1
A549 = assay: Antiproliferative activity against human A549 cells after 48 hrs by MTS assay; conditions: A549, 48 h; how it was run: as §1
MCF7 = assay: Antiproliferative activity against human MCF7 cells after 48 hrs by MTS assay; conditions: MCF7, 48 h; how it was run: as §1
SW480 = assay: Antiproliferative activity against human SW480 cells after 48 hrs by MTS assay; conditions: SW480, 48 h; how it was run: as §1
RAW264.7 = assay: Inhibition of LPS-induced NO production in mouse RAW264.7 cells after 18 hrs by Griess assay; conditions: RAW264.7, 18 h
How it was run: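 RAW264.7 macrophages seeded at 1.5 × 10^5 cells/well, given serial dilutions (top 20 μM) in triplicate, then stimulated with 1 μg/mL LPS for 18 h. Supernatant nitrite measured with Griess reagent, 5 min, absorbance 570 nm. L-NMMA positive control; parallel MTS viability check to exclude cytotoxic interference.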

| IC50 (HL-60) | IC50 (SMMC-7721) | IC50 (A549) | IC50 (MCF7) | IC50 (SW480) | IC50 (RAW264.7) | SMILES |
| --- | --- | --- | --- | --- | --- | --- |
| > 40 µM | > 40 µM | > 40 µM | > 40 µM | > 40 µM | – | C=C1[C@@H](O)[C@@]23CC[C@H]4[C@@](C)(CCC[C@@]4(C)C=O)[C@@H]2[C@@H](OC(C)=O)C[C@]1(O)C3 |
| > 40 µM | > 40 µM | > 40 µM | > 40 µM | > 40 µM | – | C=C1[C@@H](O)[C@@]23CC[C@@H]4C(C)(C)[C@H](O)CC[C@@]4(C)[C@@H]2[C@@H](O)C[C@]1(O)C3 |
| > 40 µM | > 40 µM | > 40 µM | > 40 µM | > 40 µM | – | C=C1[C@@H](O)[C@@]23CC[C@@H]4[C@@](C)(CO)CCC[C@@]4(C)[C@@H]2[C@@H](OC(C)=O)C[C@]1(O)C3 |
| > 40 µM | > 40 µM | > 40 µM | > 40 µM | > 40 µM | – | C=C1[C@@H](O)[C@@]23CC[C@@H]4C(C)(C)[C@H](O)CC[C@@]4(C)[C@@H]2[C@@H](OC(C)=O)C[C@]1(O)C3 |
| > 40 µM | > 40 µM | > 40 µM | > 40 µM | > 40 µM | – | C=C1[C@@H](O)[C@@]23CC[C@@H]4[C@@](C)(CO)CCC[C@@]4(C)[C@@H]2[C@@H](O)C[C@]1(O)C3 |
| > 40 µM | > 40 µM | > 40 µM | > 40 µM | > 40 µM | – | C=C1[C@@H](O)[C@@]23CC[C@@H]4C(C)(C)[C@@H](O)CC[C@@]4(C)[C@@H]2[C@@H](OC(C)=O)C[C@]1(O)C3 |

More lines, now with the values behind:

| SMILES | IC50 (HL-60) | IC50 (SMMC-7721) | IC50 (A549) | IC50 (MCF7) | IC50 (SW480) | IC50 (RAW264.7) |
| --- | --- | --- | --- | --- | --- | --- |
| C=C1C(=O)[C@]23C[C@@]1(O)C[C@H](OC(C)=O)[C@H]2[C@@]1(C)[C@H](C[C@H]3O)[C@](C)(CO)CC[C@@H]1O | > 40 µM | > 40 µM | > 40 µM | > 40 µM | > 40 µM | – |
| C[C@@]1(CO)CCC[C@@]2(C)[C@H]1C[C@@H](O)C1=CC(=O)CC[C@@]12O | > 40 µM | > 40 µM | > 40 µM | > 40 µM | > 40 µM | – |
| C=C1C(=O)[C@]23C[C@@]1(O)C[C@H](OC(C)=O)[C@H]2[C@@]1(C)[C@H](C[C@H]3O)C(C)(C)CC[C@@H]1O | 7 µM | 4.7 µM | 19.6 µM | 11 µM | 2.5 µM | 3.1 µM |
| C=C1C(=O)[C@@]23CC[C@@H]4C(C)(C)[C@@H](O)CC[C@@]4(C)[C@@H]2[C@@H](OC(C)=O)C[C@]1(O)C3 | 1 µM | 1.5 µM | 4.4 µM | 2.9 µM | 0.9 µM | 1 µM |
| C=C1C(=O)[C@]23C[C@@]1(O)C[C@H](OC(C)=O)[C@H]2[C@@]1(C)[C@H](C[C@H]3O)[C@](C)(COC(C)=O)CC[C@@H]1O | 3.2 µM | 3.9 µM | 13.4 µM | 4.8 µM | 1.3 µM | 1.8 µM |
| CC(=O)O[C@H]1C(=O)[C@@]2(C)[C@H]([C@H](OC(=O)c3ccccc3)[C@]3(O)C[C@H](OC(=O)[C@H](O)[C@@H](NC(=O)c4ccccc4)c4ccccc4)C(C)=C1C3(C)C)[C@]1(OC(C)=O)CO[C@@H]1C[C@@H]2O [PACLITAXEL] | < 0.008 µM | < 0.008 µM | < 0.008 µM | < 0.008 µM | < 0.008 µM | – |
| CNC(=N)NCCC[C@H](N)C(=O)O [TILARGININE ACETATE] | – | – | – | – | – | 39.9 µM |
